Published values pooled from the literature.
Protocols differ between the studies behind these lines.
gag-pol reverse transcriptase: Gag-Pol polyprotein, reverse transcriptase (gag-pol, Human immunodeficiency virus 1, UniProt P03366)
OPRD1: Delta-type opioid receptor (OPRD1, Homo sapiens, UniProt P41143)

Cc1cc(C)cc(S(=O)(=O)c2c(C(=O)NCCNS(=O)(=O)c3ccc(F)cc3)[nH]c3ccc(Cl)cc23)c1
IC50 (gag-pol reverse transcriptase; enzyme activity; inhibitor; ELISA): 66 nM

CNc1nc(C#Cc2ccc(Cl)s2)nc2c1ncn2[C@H]1[C@H](O)[C@H](O)[C@]2(C(=O)NCCN)C[C@H]12
Ki (OPRD1; ligand displacement; radioligand): > 10000 nM

CCn1c(-c2nc3cc(C(=O)N4CCC[C@@H](N)C4)cc(OC)c3n2C)cc2cccnc21
EC50 (5-hydroxytryptamine receptor 3A (HTR3A, Homo sapiens, UniProt P46098); calcium signal; agonist): > 50100 nM

CNC(=O)[C@@]12C[C@@H]1[C@@H](n1cnc3c(NC)nc(C#Cc4ccc(F)c(F)c4)nc31)[C@H](O)[C@@H]2O
Ki (OPRD1; ligand displacement; radioligand): > 10000 nM

Cc1cnc(-c2ccc(-c3ccc(NC(=O)Nc4c(F)cc(F)cc4F)cc3F)c3c2C(=O)NC3)[nH]1
Kd (STE20-like serine/threonine-protein kinase (SLK, Homo sapiens, UniProt Q9H2G2); binding; competition with immobilised ligand): 0.3 nM

CC(C)Oc1c(NC(=O)c2ccc(NC(=O)[C@H](CC(N)=O)NC(=O)c3ccc(NC(=O)c4ccc(C5(C(F)(F)F)N=N5)cc4)cc3)cc2)ccc(C(=O)Nc2ccc(C(=O)O)cc2)c1O
IC50 (DNA gyrase subunit A (gyrA, Escherichia coli K-12, UniProt P0AES4); enzyme activity; inhibitor): 16000 nM

Cc1ccc(S(=O)(=O)NCCCCCNC(=O)c2[nH]c3ccc(Cl)cc3c2S(=O)(=O)c2cc(C)cc(C)c2)cc1
IC50 (gag-pol reverse transcriptase; enzyme activity; inhibitor; ELISA): 130 nM

CC1=C(/C=C/C2=CCC[C@]3(C)[C@@H]([C@H](C)CCCC(C)(C)O)CC[C@@H]23)C[C@@H](O)CC1
EC50 (Oxysterols receptor LXR-alpha (NR1H3, Homo sapiens, UniProt Q13133); coactivator recruitment; agonist; TR-FRET): 10 to 100 nM

Cc1ccc(S(=O)(=O)NCCCCNC(=O)c2[nH]c3ccc(Cl)cc3c2S(=O)(=O)c2cc(C)cc(C)c2)cc1
IC50 (gag-pol reverse transcriptase; enzyme activity; inhibitor; ELISA): 140 nM

CNc1nc(C#Cc2ccccc2)nc2c1ncn2[C@H]1[C@H](O)[C@H](O)[C@@H]2C[C@@H]21
Ki (OPRD1; ligand displacement; radioligand): > 10000 nM

Cc1cc(C)cc(S(=O)(=O)c2c(C(=O)NCCCCNS(=O)(=O)c3ccc(C#N)cc3)[nH]c3ccc(Cl)cc23)c1
IC50 (gag-pol reverse transcriptase; enzyme activity; inhibitor; ELISA): 120 nM

CNc1nc(C#Cc2ccc(Cl)s2)nc2c1ncn2[C@H]1[C@H](O)[C@H](O)[C@]2(C(=O)OCCC(C)C)C[C@H]12
Ki (OPRD1; ligand displacement; radioligand): > 10000 nM
